Most compounds without a hit are left out; they make up all but 2.3% or so of the library.
EWS-Fli inh = EWS/Fli-driven NR0B1 reporter inhibitors, primary screen, A673 cells, NR0B1 luciferase, luminescence, MLPCN library. inhibition, % at 12.6 µM. AID 651661, 2012. viability-normalised. 350,000 tested, 0.67% active;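 active = mean inhibition of at least 50% after viability correction, with every replicate also passing that limit; inconclusive = mean reaches 50% but only one of two replicates passes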;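 note: firefly luciferase signal divided by Alamar Blue viability fluorescence both relative to DMSO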
Env fusion inh = inhibitors of HIV-1 Env-driven cell-cell fusion, primary screen, HeLa-JRFL effector, CEM21 target cells, luciferase; inhibition, % at 12.3 µM; 360,000 tested, 1.1% active;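 active = mean replicate inhibition score of at least 50 and every replicate individually at or above 50; inconclusive = only one of the two criteria met; inactive = mean below 50 and not all replicates reaching 50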;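 note: 0% = plate neutral controls and 100% = maraviroc near 300 nM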
PGC1a acetyl inh = inhibitors of PGC1a acetylation signal, primary screen, cell-based, U2OS, AlphaScreen, inhibitor mode | AlphaScreen anti-acetyl-lysine; with virally co-expressed GCN5 acetyltransferase | inhibition, % at 15.6 µM | 350,000 tested, 0.17% active | AID 651687, 2012;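 active = every replicate shows inhibition of at least 40%; inconclusive = mean inhibition at least 40% but some replicate below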;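 note: 0% = neutral control wells and 100% = positive control wells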
FN deposition inh = inhibitors of fibronectin matrix deposition, primary screen, AH1F cells, Alexa488-fibronectin fluorescence, plate reader; AH1F fibroblasts, overnight; AID 743247, 2014; inhibition, % at 12.6 µM; 350,000 tested, 0.086% active;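 active = mean inhibition across replicates of 30% or more, regardless of how many single replicates reach that level; inconclusive = mean under 30% yet at least half of replicates reach 30%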;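 note: positive control wells lacked labelled fibronectin entirely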
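material = AH1F fibroblast monolayer depositing Alexa488-labelled fibronectin into matrix | amount = 10000 AH1F cells/well | buffer or medium = DMEM plus 2% serum, read in PBS | incubation = 1 h cell adhesion before compound, then overnight fibronectin incubation | detection = fluorescence at 485 nm excitation, 525 nm emission | evaluation = percent inhibition as loss of matrix-bound fibronectin fluorescence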
PAX8 inh HTS = inhibitors of PAX8-driven TPO luciferase reporter, primary screen, RMG-I cells, single concentration. SteadyGlo, 24 h. inhibition, % at 12.6 µM. 360,000 tested, 1.2% active. AID 652154, 2013;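 active = mean replicate inhibition at least 60% with every replicate also reaching 60%; inconclusive = only one of the two criteria is met; inactive = mean below 60% and not all replicates reaching 60%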;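 note: luciferase light reporting Pax8 driven TPO promoter activity; plate controls were median of neutral control wells for no effect and mitoxantrone controls for full effect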
CFTR F508del cor = F508del CFTR correction, initial screen, CFBE line, single point. AID 720511, 2013. activity (quench increase), % at 7.58 µM. 350,000 tested, 0.36% active. CFBE cells, YFP halide quenching; stimulated with forskolin plus potentiator P3; % fluorescence drop versus neutral controls;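 active = mean added fluorescence quench of at least 8% versus neutral control, with both replicates also reaching 8%; inconclusive = only one of the mean or replicate conditions met; inactive = mean below 8% and not both replicates reaching 8%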;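 note: cells transiently co-express mutant CFTR-F508del with the halide-sensitive YFP; corrector assay measuring rescue of mutant channel to the surface after 24 h compound exposure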
The depositor's hits bear a star; u = inconclusive; x = no result given; ! = a repeat was not active; [ ] = another dose, or the depositor's remark.

SMILES | EWS-Fli inh | Env fusion inh | PGC1a acetyl inh | FN deposition inh | PAX8 inh HTS | CFTR F508del cor
COc1cccc2c1C1COC3C4CC(C(=O)O)C(C(C2)N13)N4C (stereo unspecified) | 72.0* | 23.4 | -1.9 | -5.0 | x | 1.8
NC(=O)[C@H]1[C@@H]2C(=O)O[C@@H](c3ccccc3)[C@@H](c3ccccc3)N2[C@@H](c2ccc(OCCO)cc2)[C@]12C(=O)Nc1ccc(C#CC3(O)CCCCCC3)cc12 | 3.9 | -15.8[16.7 µM] | 4.1 | x | -0.9 | -2.7
C[C@@H]1CN([C@@H](C)CO)C(=O)c2cccc(NC(=O)c3nc4ccccc4s3)c2O[C@H]1CN(C)Cc1ccc2c(c1)OCO2 | x | x | x | -10.4 | x | -0.8
C=CCC[C@H](Cc1ccc(F)cc1)C(=O)OC[C@H](Cc1c[nH]c2ccccc12)NC(=O)[C@@H](CC=C)CC(=O)N[C@@H](CO)Cc1ccccc1 | 34.7 | 24.1 | x | 31.5* | 43.8 | 4.7
C[C@@]12C(=O)N(Cc3ccccc3)CC(=O)N1[C@H]1c3cc(Cl)ccc3OC[C@@H]1[C@@H]2c1ccccc1 | 15.3 | 61.1* | -2.1 | 8.2 | 0.6 | -3.2
C[C@@H]1CN([C@H](C)CO)C(=O)c2cc(NC(=O)CCC(F)(F)F)ccc2O[C@@H](C)CCCCO[C@H]1CN(C)Cc1ccc(Cl)c(Cl)c1 | 0.0 | 26.7[16.7 µM] | 22.8 | x | 1.7 | -0.8
CNCc1ccccc1Sc1ccc(O)c(O)c1 | -4.3 | x | x | -1.0 | 75.9* | -7.1
COCC(=O)Nc1ccc2c(c1)C(=O)N(C)[C@H]1CC[C@@H](CC(=O)NCc3cccc(F)c3)O[C@@H]1CO2 | 0.7 | -10.1[16.7 µM] | 8.3 | -13.8 | 3.9 | -1.5
C[C@@H]1CN([C@@H](C)CO)C(=O)c2cc(NC(=O)Nc3ccc4c(c3)OCO4)ccc2O[C@@H](C)CCCCO[C@@H]1CN(C)S(=O)(=O)c1cn(C)cn1 | -55.9 | 11.4[16.7 µM] | 4.9 | x | x | 1.9
COC(=O)C[C@@H]1CC[C@@H]2[C@H](COc3ccc(NC(=O)Nc4ccccc4C)cc3C(=O)N2C)O1 | -7.6 | -2.9[16.7 µM] | 4.0 | -11.4 | 7.7 | -0.6
O=C(Nc1ccccc1)N1CCCCN2[C@H](C1)[C@@H](c1ccc(C3=CCCCC3)cc1)[C@@H]2CO | -11.1 | x | -22.3 | x | 17.6 | 1.0
CC(=O)Oc1cccc(N2C(=O)c3ccccc3C2=O)c1 | -7.4 | x | x | 6.8 | 77.7* | 0.4
CN1c2ccc(-c3ccc(F)cc3)cc2[C@H]2[C@H](CCN2S(=O)(=O)c2cccc(F)c2)[C@@H]1CO | 43.7 | x | -8.7 | 24.7 | 14.9 | 13.6*
CC(=O)c1ccc(NC(=O)COC(=O)c2c3c(nc4ccccc24)/C(=C\c2cccs2)CCC3)cc1 | -7.9 | -7.1 | x | 10.7 | x | 9.1*
Cc1ccccc1COC(=O)c1nn(-c2ccccc2)nc1N | 2.2 | -26.8 | x | 31.0* | -21.5 | -4.2
CCc1ccccc1NC(=O)c1cccc(NC(=O)/C=C/c2ccco2)c1 | x | 7.5 | x | 9.6 | -20.0 | x
C[C@]12CC[C@@H]3c4ccc(O)cc4CC[C@H]3[C@@H]1CCC2=O | 19.5 | -31.2 | -2.1 | -3.7 | 15.8 | 3.1
O=S(=O)(NC[C@@H]1[C@@H](c2ccccc2)[C@@H](CO)N1CC1CC1)c1ccccc1 | -4.2 | x | 3.3 | -7.1 | -0.9 | 1.9
CC(=O)Nc1ccc(S(=O)(=O)N2c3ccc(F)cc3CCC2C)cc1 (stereo unspecified) | u | -11.1 | -2.9 | 7.3 | 18.4 | 0.4
COCCOC(=O)N1C(=O)[C@@]2(c3cc(C#CCCO)ccc31)[C@H](C(=O)N1CCN(c3ncccn3)CC1)[C@H]1C(=O)O[C@H](c3ccccc3)[C@H](c3ccccc3)N1[C@@H]2c1ccccc1OCCO | -5.5 | -12.2[16.7 µM] | -6.7 | x | x | 0.3
CCOc1ccc(N(C)S(=O)(=O)c2ccc(-c3cc(C)no3)s2)cc1 | 54.9* | 1.7 | -20.2 | 0.0 | 23.9 | 3.8
CC(=O)Nc1ccc2c(c1)C(=O)N(C)[C@@H]1CC[C@H](CC(=O)NCC3CCCCC3)O[C@H]1CO2 | -2.2 | 3.7[16.7 µM] | 16.1 | -9.5 | 0.6 | -1.6
C[C@@H]1CN([C@@H](C)CO)C(=O)CCCn2nncc2CO[C@H]1CN(C)S(=O)(=O)c1ccc(Cl)cc1 | 1.3 | -8.9 | 96.7*! | 10.1 | 102.1*! | -0.1
C[C@@H]1CN([C@@H](C)CO)C(=O)Cc2cc(NC(=O)Nc3ccccc3)ccc2O[C@@H]1CN(C)Cc1ccc(Cl)c(Cl)c1 | 8.4 | -66.1[16.7 µM] | -6.3 | x | u | 4.5
C[C@@H]1CCCCO[C@@H](CN(C)Cc2ccc3c(c2)OCO3)[C@H](C)CN([C@@H](C)CO)C(=O)c2cc(NC(=O)Nc3ccc(C(F)(F)F)cc3)ccc2O1 | -1.0 | 39.5[16.7 µM] | -0.7 | -12.2 | 88.1* | -1.6
SMILES | EWS-Fli inh | Env fusion inh | PGC1a acetyl inh | FN deposition inh | PAX8 inh HTS | CFTR F508del cor
COc1cccc(NC(=O)c2ccc(CN3CCN(c4ccccc4)CC3)cc2)c1 | x | 61.7* | x | x | x | x
Cc1ccc(/C=N/NC(=O)c2ccc3ccccc3c2)s1 | 28.7 | -229.8 | 10.7 | 1.1 | -17.5 | 10.8*
CCCN(CCC)C(=O)c1ccc2c(c1)S(=O)(=O)c1ccccc1C2=O | 18.2 | 12.1 | 4.6 | 6.8 | 14.2 | 2.5
CCC(=O)Nc1ccc2c(c1)C(=O)N(C)C[C@@H](OC)[C@H](C)CN(Cc1ccccn1)[C@@H](C)CO2 | -2.8 | 0.4[16.7 µM] | 15.5 | 4.7 | -3.3 | 2.0
O=C(Nc1ccccc1)N1C[C@@H]2[C@H](c3ccccc31)[C@@H](CO)N2C(=O)c1ccccn1 | -3.9 | x | -9.2 | x | -36.2 | 0.2
Cc1ccc(-c2ccc3c(c2)O[C@@H](CN(C)C)[C@H](C)CN([C@H](C)CO)S3(=O)=O)cc1 | 2.0 | 16.4[16.7 µM] | -33.9 | -1.0 | -4.0 | x
O=C(Nc1cccc(F)c1)N1CCCCN2[C@@H](CO)[C@@H](c3ccc(C#Cc4ccccc4)cc3)[C@@H]2C1 | 75.9* | x | 3.4 | x | 116.2* | -10.6
C[C@@H]1CCCCO[C@H](CN(C)Cc2ccc(C(F)(F)F)cc2)[C@@H](C)CN([C@@H](C)CO)C(=O)c2cc(NC(=O)Nc3ccc(F)cc3)ccc2O1 | 20.6 | 34.4[16.7 µM] | -9.8 | -3.6 | 91.6* | -0.4
COc1ccccc1CNc1nc(Nc2cccc(-c3cnco3)c2)c2sccc2n1 | 3.2 | 0.0 | x | -1.1 | 73.7* | -1.3
COc1ccc(C(=O)OCC(=O)Nc2sccc2C(N)=O)cc1OC | -18.0 | 15.7 | 2.8 | -3.1 | -9.8 | 0.1
CC(C)C[C@H](NC(=O)c1[nH]cnc1C(=O)N[C@@H](Cc1ccccc1)C(=O)OC(C)(C)C)C(=O)OCc1ccccc1 | 20.4 | 58.5* | 14.9 | -6.3 | 48.6 | 1.4
